EP2 antag = human EP2 receptor antagonists, primary screen, TR-FRET cAMP, C6 glioma cells; C6 glioma cells expressing human EP2; cells stimulated with saturating PGE2; inhibition, % at 25 µM; 0.52% of 260,000 active;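 active = percent inhibition above 40 after rounding to a whole number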;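 note: rat C6 glioma host cells with rolipram phosphodiesterase inhibitor present; the protocol text gives 20 µM as final concentration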
Target sequence (P43116 whole entry, looked up): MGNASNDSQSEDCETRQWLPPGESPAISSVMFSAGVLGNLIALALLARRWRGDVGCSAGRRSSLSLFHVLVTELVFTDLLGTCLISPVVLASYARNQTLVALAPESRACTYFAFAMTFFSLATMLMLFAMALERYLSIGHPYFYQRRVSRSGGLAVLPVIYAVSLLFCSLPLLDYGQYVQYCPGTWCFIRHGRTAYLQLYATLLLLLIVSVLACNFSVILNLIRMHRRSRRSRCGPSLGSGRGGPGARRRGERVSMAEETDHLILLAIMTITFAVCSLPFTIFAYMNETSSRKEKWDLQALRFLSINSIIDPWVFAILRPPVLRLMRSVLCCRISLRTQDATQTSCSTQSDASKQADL
Tb hexokinase = Trypanosoma brucei hexokinase 1 inhibitors, primary screen, biochemical, G6PDH-coupled NADH absorbance, MLSCN library. hexokinase 1 [Trypanosoma brucei]. AID 1430, 2008. recombinant TbHK1, G6PDH-coupled NADH A340. inhibition, % at 10 µM. 0.11% of 220,000 active;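 active = inhibition of 50% or more in the single-dose primary screen; inactive = inhibition below 50%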
PHOSPHO1 inh = PubChem AID 1565; recombinant PHOSPHO1, absorbance phosphatase assay; inhibition, % at 13.3 µM; Phosphoethanolamine/phosphocholine phosphatase (Homo sapiens), Q8TCT1; 1.1% of 290,000 active; in the data active = inhibition above about 60%
Target sequence (Q8TCT1 whole entry, looked up): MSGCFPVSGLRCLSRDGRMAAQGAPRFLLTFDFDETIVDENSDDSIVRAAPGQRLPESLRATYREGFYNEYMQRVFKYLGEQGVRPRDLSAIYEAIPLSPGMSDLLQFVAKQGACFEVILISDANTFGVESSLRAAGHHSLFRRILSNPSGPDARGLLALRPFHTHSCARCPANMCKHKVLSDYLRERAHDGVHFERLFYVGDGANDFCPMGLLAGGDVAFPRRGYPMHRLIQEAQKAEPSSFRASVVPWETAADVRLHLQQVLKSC
HKDC1 inh = HKDC1 hexokinase inhibitors, primary screen, biochemical, fluorescence, uHTS | AID 493160, 2011 | recombinant HKDC1, G6PDH/diaphorase resazurin coupled fluorescence | inhibition, % at 20 µM | Q2TB90 | 0.16% of 340,000 active;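 active = inhibition above about 35% when tested at 20 µM, limit read from the data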
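Assay system – recombinant HKDC1 (HK5) hexokinase enzyme, produced in-house · Input – HKDC1 at 5 µg/mL · Reagent – glucose plus 1 mM ATP as hexokinase substrates · Timing – 90 min reaction incubation at room temperature, dark · Measured by – G6PDH/diaphorase-coupled fluorescence, 1 mM NADP, 100 µM resazurin, 525/613 nm · Benchmarks – DMSO-enzyme wells negative, buffer-substituted wells positive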
EP2 mod = EP2 receptor modulators, cAMP readout, primary screen, cell-based, HTRF cAMP, PGE2 stimulation; Prostaglandin E2 receptor EP2 subtype (Homo sapiens), P43116; EP2-expressing cells, cAMP HTRF FRET, PGE2 co-stimulation; induction, % at 25 µM; 0.83% of 260,000 active;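 active = compounds whose cAMP rise, as percent of the full-agonist control response, exceeds 60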;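 note: rat C6 glioma line stably carrying human EP2 under a CMV promoter; the protocol text gives 20 µM as final concentration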
PfGluPho inh = PfG6PD enzyme inhibitors, primary screen, biochemical, fluorescence intensity, uHTS; glucose-6-phosphate dehydrogenase-6-phosphogluconolactonase (Plasmodium falciparum 3D7); PfGluPho enzyme, NADPH resazurin-diaphorase fluorescence; inhibition, % at 20 µM; 0.78% of 350,000 active;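 active = inhibition reaching at least a set limit at 20 µM in the primary screen, cut at about 59% in these data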
PfG6PD confirm = PfG6PD inhibitors, hit retest, confirmation, biochemical, fluorescence intensity, single concentration; 34% of 2,400 active; shares compounds with PfGluPho inh; recombinant PfGluPho, NADPH-diaphorase-resazurin fluorescence; inhibition, % at 20 µM;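 active = inhibition of at least 50% at 20 µM in any single replicate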
Diaph ctr 10uM = diaphorase inhibitors and chemical oxidizers, confirmation, counter-screen for P. falciparum G6PD inhibitor project, biochemical, fluorescence intensity, 10 µM NADPH. inhibition, % at 20 µM. diaphorase-coupled resazurin reduction, NADPH 10 uM. shares compounds with PfGluPho inh. AID 504862, 2011. 39% of 820 active;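 active = average inhibition reaching 50% or more with the compound at 20 µM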;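 note: resorufin red fluorescence formed as diaphorase reduces resazurin using NADPH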
Diaphorase 30uM = diaphorase inhibitors and chemical oxidizers, confirmation, counter-screen for P. falciparum G6PD inhibitor project, biochemical, fluorescence intensity, 30 µM NADPH. shares compounds with PfGluPho inh. inhibition, % at 20 µM. Diaphorase/resazurin coupled assay, resorufin fluorescence. 29% of 820 active;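 active = inhibition averaging 50% or more, tested at 20 µM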
A number is an active result; i = inactive; nt = no result given. Most compounds without a hit are left out; they make up all but 2.5% or so of the library.

SMILES	EP2 antag	Tb hexokinase	PHOSPHO1 inh	HKDC1 inh	EP2 mod	PfGluPho inh	PfG6PD confirm	others
COc1ccc2ccccc2c1C1CC(=O)N2CN(C3CCCCC3)CSC2=C1C#N (stereo not given)	i	i	i	i	i	72.1	64.7	Diaph ctr 10uM=i;Diaphorase 30uM=i
O=C(c1c(F)cccc1F)N1CCC(Cn2nnn(-c3cccs3)c2=O)CC1	i	nt	nt	nt	i	nt	nt
CCOC(=O)/C(=N/Nc1ccc(OC)cc1)N1CCCc2ccccc21	i	i	i	i	i	112	58	Diaph ctr 10uM=56;Diaphorase 30uM=51
CC(NCCCN(C)C)C(=O)NCc1ccco1 (stereo not given)	i	nt	nt	nt	i	nt	nt
NNC(=O)c1c(NC(=O)c2ccccc2)sc2c1CCCCC2	i	nt	nt	nt	i	nt	nt
CCN(CC)C(=O)CSc1nc(-c2ccccc2)ccc1C#N	i	i	i	i	i	i	nt
O=C1CCN(c2ccccc2)N1	nt	nt	nt	i	nt	119	109	Diaph ctr 10uM=i;Diaphorase 30uM=i
CCCc1nc(SCC(=O)c2ccccc2)c2c(=O)n(C)c(=O)n(C)c2n1	i	i	i	i	i	71.1	i
O=C(NCCCO)c1ccc2nc(-c3ccco3)c(-c3ccco3)nc2c1	i	i	i	i	i	75.3	i
Cc1c(Cl)c([N+](=O)[O-])nn1Cc1ccc(C(=O)N/N=C\c2cccc(Br)c2)o1	i	i	i	i	i	104.8	61.0	Diaph ctr 10uM=61.4;Diaphorase 30uM=i
COc1cc(N)c2ncsc2c1	nt	nt	nt	i	nt	69	72	Diaph ctr 10uM=i;Diaphorase 30uM=i
CCOC(=O)c1c(-c2ccc(OC)c(OC)c2)csc1NC(=O)c1cccnc1	i	nt	nt	nt	i	nt	nt
Cc1ccc(C(=O)Nc2ccc(O)cc2C(=O)O)cc1	i	i	i	i	i	65.5	i
CS(=O)(=O)N(CC(=O)N/N=C/c1cccs1)c1cccc(Cl)c1Cl	i	i	i	i	i	64.6	i
Cc1ccc(/C=C/C(=O)N2CC(=O)Nc3ccccc32)o1	i	i	i	i	i	72	i
Cc1ccc(NC2=C(NC(=O)c3ccccc3)C(=O)c3ccccc3C2=O)cc1Cl	i	i	i	i	i	86	63	Diaph ctr 10uM=i;Diaphorase 30uM=i
CCOc1ccccc1-n1c(SCC(N)=O)nnc1-c1ccccn1	i	nt	nt	nt	i	nt	nt
Cn1c(=O)[nH]c(=O)c2c1nc(Sc1nc3ccccc3[nH]1)n2Cc1ccc(Cl)cc1	i	nt	nt	nt	i	nt	nt
Cc1c(Cc2ccc3c(c2)OCO3)sc(NC(=O)C2CC2)c1C(N)=O	i	i	i	i	i	70.4	i
S=c1[nH]c(-c2ccccc2)cn1/N=C/c1cccs1	i	i	i	i	i	63.1	i
CC(=NNC(=S)N1CCN(c2ccccn2)CC1)c1nccs1	nt	nt	nt	i	nt	93	57	Diaph ctr 10uM=i;Diaphorase 30uM=i
Cn1c(SCC(=O)Nc2ccc3c(c2)OCO3)nnc1-c1ccccc1N	i	nt	nt	nt	i	nt	nt
CCC(C)n1nnc2c(=O)oc3ccccc3c21 (stereo not given)	i	i	i	i	i	i	nt
CCOC(=O)c1sc(NC(=O)CCC(=O)O)nc1C	i	i	i	i	i	i	nt
COC(=O)c1scc(C)c1S(=O)(=O)Nc1ccc(C)cc1	i	i	i	i	i	70	i
SMILES	EP2 antag	Tb hexokinase	PHOSPHO1 inh	HKDC1 inh	EP2 mod	PfGluPho inh	PfG6PD confirm	others
O=C(NNC(=O)c1ccccc1OCc1ccccc1)c1ccccc1O	nt	nt	i	i	nt	90	69	Diaph ctr 10uM=56;Diaphorase 30uM=56
COCc1cc(=O)n2[nH]c(C(C)(C)C)cc2n1	i	i	i	i	i	61.0	48.4	Diaph ctr 10uM=i;Diaphorase 30uM=i
NC(=O)c1c(NC(=O)c2ccc3ccccc3c2)sc2c1CCCC2	i	nt	nt	nt	i	nt	nt
CCCOc1ccc(N)cc1N	nt	i	64.7	i	i	115.4	69.6	Diaph ctr 10uM=51.7;Diaphorase 30uM=50.6
Cc1nn(C)c(C(=O)N/N=C/c2cccc(Oc3ccccc3)c2)c1Br	nt	nt	i	i	nt	144.6	89.3	Diaph ctr 10uM=79.8;Diaphorase 30uM=71.0
COc1ccc(/C=C/c2nc3ccccc3c(=O)n2C)cc1	i	nt	nt	nt	i	nt	nt
CCCc1cc(C(=O)Nc2cccc([N+](=O)[O-])c2)cs1	nt	nt	i	i	nt	81.5	i
O=C(CSc1n[nH]c(-c2ccco2)n1)NCc1ccccc1	i	nt	nt	nt	i	nt	nt
O=C(COc1ccc(S(=O)(=O)N2CCCC2)cc1)Nc1ccc(Cl)c(Cl)c1	i	nt	nt	nt	i	nt	nt
COc1ccc(S(=O)(=O)N2CCN(Cc3ccc4c(c3)OCO4)CC2)c(C)c1C	i	nt	nt	nt	i	nt	nt
Cc1ccc(N/C(N)=N/c2nc(C)cc(C)n2)cc1	i	i	i	i	i	i	nt
Cc1cnc(NC(=O)c2cc3c(C)nn(-c4ccccc4)c3s2)s1	i	i	i	i	i	i	nt
CCN(CC)c1ccc(NC(=O)c2ccccc2)cc1S(=O)(=O)Nc1ccccc1OC	i	i	95	i	i	74	i
Cc1ccc(-c2cc(-c3ccccc3)c(C#N)c(N)n2)o1	i	i	i	i	i	82.6	i
Oc1ccc(N2CCN(C(c3cccs3)c3nnnn3CCc3ccccc3)CC2)cc1 (stereo not given)	i	i	i	i	i	66.3	i
Cc1nn(CC(=O)NCCc2ccccc2)c(=O)c2cc3ccsc3n12	nt	nt	nt	nt	i	nt	nt
CCOc1ccc(N2CC(C(=O)Nc3cc(C)ccc3F)CC2=O)cc1 (stereo not given)	i	nt	nt	nt	i	nt	nt
Cc1cn2c3c(=O)[nH]c(=O)n(C)c3nc2n1CCc1ccccc1	i	nt	nt	nt	i	nt	nt
CC(C)C(=O)N1CCCc2cc(C(O)CN3CCCCC3)ccc21 (stereo not given)	i	nt	nt	nt	i	nt	nt
COc1cc2ccc(C(C)=NNC(N)=S)cc2cc1OC	nt	nt	nt	nt	nt	i	nt
Cc1ccc(NC(=O)c2ccc(-n3cccn3)c([N+](=O)[O-])c2)cc1C	i	i	i	i	i	77.2	i
O=C(CN1CCN(c2ccc(O)cc2)CC1)Nc1ccc2c(c1)OCCCO2	nt	nt	nt	i	nt	79	i
CC1CN(c2nc3c(c(=O)[nH]2)CCN(Cc2cccc4cccnc24)C3)CC(C)O1 (stereo not given)	i	nt	nt	nt	i	nt	nt
CCCNC(=O)N1CCC(n2c(C)nc3cccnc32)CC1	i	nt	nt	nt	i	nt	nt
CN(C)c1ccc(C=c2c3ccccc3n3c2c2ccccc2[n+]3C)cc1	nt	nt	nt	i	nt	88.8	88.4	Diaph ctr 10uM=i;Diaphorase 30uM=i
COc1ccc(-c2csc(NC(=O)CS(=O)(=O)c3ccccc3)n2)cc1	nt	nt	nt	i	nt	68	i
